Consider three molecules from paper PMC10360043 (FASEB journal : official publication of the Federation of …, 2023).

The IC50 is the midpoint of a concentration-inhibition curve.

For data set [1], the target named is T1, ERp72 (Homo sapiens, UniProt P13667).
T1 sequence (P13667 21-645): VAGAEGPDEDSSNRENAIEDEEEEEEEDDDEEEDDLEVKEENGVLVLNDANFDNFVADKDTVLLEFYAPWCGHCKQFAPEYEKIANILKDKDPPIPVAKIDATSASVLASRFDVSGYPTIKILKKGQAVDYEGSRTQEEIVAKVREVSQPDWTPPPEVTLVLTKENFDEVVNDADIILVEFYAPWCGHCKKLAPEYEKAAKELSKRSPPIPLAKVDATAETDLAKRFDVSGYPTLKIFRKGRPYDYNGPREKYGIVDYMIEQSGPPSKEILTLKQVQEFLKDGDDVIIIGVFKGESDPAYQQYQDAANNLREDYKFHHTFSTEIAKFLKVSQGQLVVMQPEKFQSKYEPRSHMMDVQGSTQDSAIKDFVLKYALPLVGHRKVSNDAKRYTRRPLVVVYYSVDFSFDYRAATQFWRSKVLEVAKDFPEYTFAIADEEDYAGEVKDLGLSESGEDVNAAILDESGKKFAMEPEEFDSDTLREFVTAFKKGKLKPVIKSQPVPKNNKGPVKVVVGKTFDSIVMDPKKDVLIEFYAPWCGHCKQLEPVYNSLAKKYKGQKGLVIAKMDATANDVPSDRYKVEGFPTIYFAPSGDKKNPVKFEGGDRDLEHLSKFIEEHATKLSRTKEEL
Nature of the data set: Insulin-based turbidimetric assay, ERp72. The data set is classed as biochemical. The conditions noted are these: insulin turbidity assay, 6-point dose curve. The method, boiled down: (§1)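 Recombinant enzymes were purchased. Test compound was tested as a 6-point dilution series with enzyme at 10 μg/mL final (ERp5 at 30 μg/mL), 125 μM bovine recombinant insulin, 2 mM EDTA and 100 mM potassium phosphate. The reaction was started with 0.3 mM DTT, and insulin aggregation turbidity was read every minute for 75 min.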

The test system of data set [2] is LTR2 receptor. Particulars: cited from earlier work.
Data set [3] concerns the target T2, ERp5 (Homo sapiens, UniProt Q15084).
T2 sequence (Q15084 20-440): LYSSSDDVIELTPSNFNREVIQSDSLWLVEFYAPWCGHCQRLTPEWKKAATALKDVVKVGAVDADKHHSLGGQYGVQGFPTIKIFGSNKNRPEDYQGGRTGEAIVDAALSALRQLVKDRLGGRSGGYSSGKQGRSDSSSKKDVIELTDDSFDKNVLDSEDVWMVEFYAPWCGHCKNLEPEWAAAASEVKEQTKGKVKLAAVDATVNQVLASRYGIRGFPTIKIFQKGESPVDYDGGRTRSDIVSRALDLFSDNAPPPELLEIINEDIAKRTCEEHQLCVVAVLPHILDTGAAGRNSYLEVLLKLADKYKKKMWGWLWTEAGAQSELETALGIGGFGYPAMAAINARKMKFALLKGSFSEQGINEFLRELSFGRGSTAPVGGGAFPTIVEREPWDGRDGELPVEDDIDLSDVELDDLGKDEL
Description: Insulin-based turbidimetric assay, ERp5. The data set is classed as biochemical. The conditions noted are these: insulin turbidity assay, 6-point dose curve. Summed up: as §1

Data set [4] has as its target PDI (Homo sapiens, UniProt P07237). Description: Insulin-based turbidimetric assay, PDI. The data set is classed as biochemical. Particulars: insulin turbidity assay, 6-point dose curve. Summed up:
as §1

For data set [5], the target named is T3, ERp57 (Homo sapiens, UniProt P30101).
T3 sequence (P30101 25-505): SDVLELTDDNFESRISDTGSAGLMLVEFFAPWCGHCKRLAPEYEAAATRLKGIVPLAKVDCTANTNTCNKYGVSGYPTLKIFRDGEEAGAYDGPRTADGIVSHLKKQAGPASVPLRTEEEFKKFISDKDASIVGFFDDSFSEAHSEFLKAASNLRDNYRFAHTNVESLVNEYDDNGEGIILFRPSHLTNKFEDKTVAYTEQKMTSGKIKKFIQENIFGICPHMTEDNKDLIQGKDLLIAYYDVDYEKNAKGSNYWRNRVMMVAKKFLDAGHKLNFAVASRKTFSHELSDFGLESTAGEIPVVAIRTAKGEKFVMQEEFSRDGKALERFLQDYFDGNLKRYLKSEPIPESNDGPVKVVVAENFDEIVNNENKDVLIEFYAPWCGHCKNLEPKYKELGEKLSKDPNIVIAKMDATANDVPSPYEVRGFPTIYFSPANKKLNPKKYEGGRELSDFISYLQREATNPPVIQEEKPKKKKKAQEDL
Description: Insulin-based turbidimetric assay, ERp57. The data set is classed as biochemical. The conditions noted are these: insulin turbidity assay, 6-point dose curve. Summed up:
as §1

In data set [6] the test system is LTR1 receptor. The conditions noted are these: cited from earlier work.
For data set [7], the system named is OVCAR8 tumors. Nature of the data set: OVCAR8 xenograft with cisplatin and gemcitabine. The format is in vivo, NOG mice.
For data set [8] the following is noted: 40 mg, oral ingestion; cited from earlier work.
The test system of data set [9] is HEK293 cell line. Description: PrestoBlue cell viability, HEK293. The format is cell-based. The conditions noted are these: Homo sapiens, HEK293, read-out: cell viability IC50. The method, boiled down: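 HEK293 cells were maintained in high-glucose DMEM with 4 mM glutamine and 10% FBS. Cells were plated at 5,000 per well and grown 24 h, then exposed to test compound or vehicle for 2–24 h. PrestoBlue was added for 10–20 min at 37°C, and fluorescence was read (ex 560/em 590 nm). Signal was expressed as percent of control.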

The conditions of data set [10]: double the FDA approved dose for asthma; cited from earlier work.
Data set [11] has as its system tissue factor dependent Factor Xa generation. Description: Factor Xa generation assay on OVCAR8 cells. The data set is classed as cell-based, human. The conditions noted are these: 1, 3, 10, and 30 µM, 30 minutes; significant at 10 and 30 µM.
For data set [12], the system named is EGFR. Nature of the data set: EGFR phosphorylation after EGF stimulation. Particulars: for decrease of EGFR phosphorylation: then EGF, OVCAR8. The format is cell-based, human. Summed up:
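OVCAR8 cells, grown to confluence, were serum-starved, exposed to test compound for 1 or 4 h, then stimulated with EGF (100 ng/mL final). Whole-cell extracts were made in M-PER, protein was quantified by Bradford, and samples were run on SDS-PAGE and transferred to PVDF. Blots were blocked in 5% milk/TBS, probed with anti-pEGFR-Y1068 and an HRP secondary in 3% BSA/TBS-0.1% Tween 20. Student's t-test versus the EGF control.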

For data set [13], the system named is OVCAR8 cells. Description: PrestoBlue cell viability, OVCAR8. The format is cell-based, human. The conditions noted are these: for OVCAR8 cell viability, time course: concentrations and timepoints used in Figure 4A and B.
The nature of data set [14]: Pilot clinical trial, adverse events. The conditions noted are these: 40 mg twice daily, four women. The data set is classed as in vivo, human.
For data set [15], the system named is OVCAR8 tumors. Nature of the data set: OVCAR8 xenograft in NOG mice. The data set is classed as in vivo. The conditions noted are these: 30 mg/kg i.p. daily.
Data set [16] has as its system CA-125. Nature of the data set: Pilot clinical trial, CA-125 in relapsed ovarian cancer. The data set is classed as in vivo, human.
The test system of data set [17] is plasma thiol isomerase. Description: Plasma thiol isomerase activity of patients. Particulars: day 28 versus day 0, 40 mg twice daily. The format is in vivo, human.
The subject of data set [18] is PDI, ERp5, ERp57, and ERp72 levels in OVCAR8 cells. Description: Western blot of thiol isomerase levels in OVCAR8 cells. The conditions noted are these: 10 μM and 30 μM, 1 hour. The data set is classed as cell-based, human. In general terms: In western blotting, separated proteins are transferred to a membrane and probed.
The test system of data set [19] is Gab1. Description: Gab1 phosphorylation after EGF stimulation. The data set is classed as cell-based, human.

Chain of PDI (P07237 18-508): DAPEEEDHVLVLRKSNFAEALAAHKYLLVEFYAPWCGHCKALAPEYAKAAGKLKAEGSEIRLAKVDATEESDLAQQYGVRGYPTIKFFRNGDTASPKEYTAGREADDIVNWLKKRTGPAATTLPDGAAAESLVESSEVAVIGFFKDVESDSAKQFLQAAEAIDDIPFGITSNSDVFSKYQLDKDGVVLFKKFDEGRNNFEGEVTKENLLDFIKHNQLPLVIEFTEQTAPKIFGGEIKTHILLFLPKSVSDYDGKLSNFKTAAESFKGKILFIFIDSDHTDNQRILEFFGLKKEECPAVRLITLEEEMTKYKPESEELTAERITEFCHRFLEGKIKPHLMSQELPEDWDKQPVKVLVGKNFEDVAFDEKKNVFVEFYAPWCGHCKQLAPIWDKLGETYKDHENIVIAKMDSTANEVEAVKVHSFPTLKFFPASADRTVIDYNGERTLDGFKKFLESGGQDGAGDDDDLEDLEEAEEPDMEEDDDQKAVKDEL

With `CC(C)(O)c1ccccc1CC[C@@H](SCC1(CC(=O)O)CC1)c1cccc(/C=C/c2ccc3ccc(Cl)cc3n2)c1` [montelukast], the “inhibition of ERp72” value in data set [1] is on record as “inhibited all four thiol isomerases albeit with less potency”. In addition, the “effects on the LTR2 receptor” value in data set [2] is recorded as “minimal effects”. Besides, the “inhibition of ERp5” value in [3] is “inhibited all four thiol isomerases albeit with less potency”. Also, in data set [4], the “inhibition of PDI” value is listed as “inhibited all four thiol isomerases albeit with less potency”. Also, the “inhibition of ERp57” value in [5] is “inhibited all four thiol isomerases albeit with less potency”. The “potency at inhibiting the LTR1 receptor, times more potent than zafirlukast” value in data set [6] is listed as 2–3 times.

Turning to `COc1cc(C(=O)NS(=O)(=O)c2ccccc2C)ccc1Cc1cn(C)c2ccc(NC(=O)OC3CCCC3)cc12` [zafirlukast], the “inhibition of ERp72” value in data set [1] was “concentration-dependent manner”. For the same molecule, the “effects on the LTR2 receptor” value in [2] is “minimal effects”. In addition, the “mean decrease of tumor volume relative to cisplatin-gemcitabine alone” value in [7] (30 mg/kg zafirlukast daily added to 5 mg/kg cisplatin and 120 mg/kg gemcitabine weekly, after 4 weeks) worked out at 38%. Moreover, the “decrease in tumor volume compared to the vehicle control” value in data set [7] (zafirlukast plus cisplatin and gemcitabine, end of the study) was 83%. The peak plasma concentration in data set [8] is ~ 3 μM. Also, the “inhibition of ERp5” value in data set [3] is recorded as “concentration-dependent manner”. Moreover, the IC50 in [9] is > 100 µM; in data set [13] (Homo sapiens, OVCAR-8, read-out: cell viability IC50), 12 µM. Further, in [10], the “tolerability of the 40 mg dose” value is “well tolerated”. For the same molecule, the “Factor Xa generation” value in data set [11] is “dose dependent decrease”. Moreover, the “decrease of EGFR phosphorylation” value in [12] (10 μM, 1 hour) turned out to be 18%; in data set [12] (10 μM, four hours) it was 39%; in data set [12] (30 μM, 1 hour), 27%; in [12] (30 μM, four hours), 52%. In [4], the “inhibition of PDI” value is listed as “concentration-dependent manner”. In addition, the “OVCAR8 cell viability, time course” value in data set [13] is reported as “minimally altered”. For the same molecule, the “inhibition of ERp57” value in [5] is on record as “concentration-dependent manner”. In addition, the “grade 3 or higher adverse events” value in data set [14] is recorded as “no grade 3 or higher adverse events reported”. For the same molecule, the hemorrhage entry in data set [14] is given as “no cases of hemorrhage reported”. In addition, in data set [14], the “toxicity considered possibly related to zafirlukast” value was “headache (grade 1)”. The “lung metastasis score (scale 0–4)” value in data set [15] (32 days, control group 2.5) is listed as 0.25. Further, in data set [15] (day 32), the “mean decrease in tumor volume compared to controls” value is 42%. The CA-125 response entry in [16] (40 mg twice daily, four women) was “None of the women demonstrated a decrease in CA-125”. In addition, the “mean change in CA-125” value in [16] (following 40 mg twice daily, 0.036 prior to treatment) turned out to be 0.015 U/mL per day. Also, the “mean CA-125 doubling time” value in data set [16] (following 40 mg twice daily, 29.8 days prior to treatment) came to 85.69 days. The “reduction of plasma thiol isomerase activity” value in data set [17] was “three out of four patients”. Moreover, the “change in thiol isomerase expression” value in data set [18] is on record as “No significant change”. Further, in [19] (10 μM, 1 hour, then EGF, OVCAR8), the “decrease of Gab1 phosphorylation” value is reported as 37%. Moreover, the “Gab1 phosphorylation decreased to” value in data set [19] (all other time points and concentrations (10 μM 4 hours; 30 μM 1 and 4 hours)) is on record as ≤ 5%.

With PACMA-31, the “inhibition of EGFR activation” value in data set [12] (OVCAR8, Figure 4B) is on record as “inhibited EFGR activation in a concentration-dependent manner”. The “OVCAR8 cell viability, time course” value in [13] is listed as “minimally altered”.
